Columns and labels:
A2780 cells = test: Cell viability; assay type: cell-based; conditions: CDDP without adding D-1, 72 h
In short: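 MTT assay (mitochondrial reductase activity) in cisplatin-sensitive A2780 and cisplatin-resistant A2780cis cells. Cells were incubated 72 h with precursor alone, cisplatin alone, or both together. Viability was expressed relative to untreated control, with significance thresholds p≤0.001 and p≤0.0001.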

PC-12 cells = conditions: cisplatin; cited from earlier work
HS-5 cells = test: Cytotoxicity to HS-5 cells; assay type: cell-based; conditions: cisplatin (Figure S16)
SKOV3 cells = test: Cell viability; assay type: cell-based; conditions: CDDP 6 μg/mL alone

With [NH2][Pt]([NH2])([Cl])[Cl] [CDDP, cisplatin] as the compound, how does the “cell viability of A2780” value (A2780 cells) read?
The value was “about 38%”.

And the “inhibition of PC-12 cells” value (PC-12 cells)?
The value was “significantly inhibits”.

And the “inhibition of HS-5 cells” value (HS-5 cells)?
Its value is “significantly inhibits”.

And the “inhibition of SKOV3 cells” value (SKOV3 cells; 72 h (Figure 2A))?
Its value is 48%.

And the “cell death of SKOV3 cells” value (SKOV3 cells; 72 h, control experiment with 3)?
Its value is “about 40%”.

Source: publication PMC4681442 (Angewandte Chemie (International ed. in English), 2015)
